Measurements reported in publication PMC5743405 (International Journal of Oncology, 2017).
Read-outs that look alike come from different tables or passages of the source.

Assays:
AGTRL1 = assay: PathHunter β-arrestin; format: cell-based; conditions: agonist mode, 6 μM
How it was run: (§1)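 β-Arrestin recruitment assay: the enzyme acceptor is fused to β-arrestin and the ED fragment to the GPCR. Recruitment restores β-galactosidase, read by chemiluminescence. % activity = 100% × (test − vehicle)/(max control ligand − vehicle). % inhibition = 100% × (1 − (test − vehicle)/(EC80 control − vehicle)). An agonist hit needs >30% activity and RLU > baseline + 3×SD. An antagonist hit needs >35% inhibition and RLU < EC80 RLU − 3×SD.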

C3AR1 = assay: PathHunter β-arrestin; format: cell-based; conditions: antagonist mode, 6 μM
How it was run: as §1

CCKBR = assay: PathHunter β-arrestin; format: cell-based; conditions: antagonist mode, 6 μM
How it was run: as §1

CCR10 = assay: PathHunter β-arrestin; format: cell-based; conditions: antagonist mode, 6 μM
How it was run: as §1

CCR8 = assay: PathHunter β-arrestin; format: cell-based; conditions: antagonist mode, 6 μM
How it was run: (§2)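 Engineered cells express the receptor fused to one β-galactosidase fragment (ED) and β-arrestin fused to the complementing fragment (EA). Receptor activation recruits β-arrestin, which restores enzyme activity, and this is read by chemiluminescence (RLU). Agonist % activity is 100% × (test − vehicle)/(maximal control ligand − vehicle). Antagonist mode is challenged with an EC80 control agonist, and % inhibition is 100% × (1 − (test − vehicle)/(EC80 − vehicle)). Hits require >30% activity or >35% inhibition, plus a 3×SD RLU margin.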

CHRM1 = assay: PathHunter β-arrestin; format: cell-based; conditions: 6 μM
How it was run: as §2

CHRM5 = assay: PathHunter β-arrestin; format: cell-based; conditions: 6 μM
How it was run: as §2

CMKLR1 = assay: PathHunter β-arrestin; format: cell-based; conditions: antagonist mode, 6 μM
How it was run: as §2

CNR1 = assay: PathHunter β-arrestin; format: cell-based; conditions: antagonist mode, 6 μM
How it was run: as §2

EDG7 = assay: PathHunter β-arrestin; format: cell-based; conditions: antagonist mode, 6 μM
How it was run: as §2

EDNRB = assay: PathHunter β-arrestin; format: cell-based; conditions: antagonist mode, 6 μM
How it was run: as §2

F2RL3 = assay: PathHunter β-arrestin; format: cell-based; conditions: 6 μM
How it was run: as §2

FPRL1 = assay: PathHunter β-arrestin; format: cell-based; conditions: antagonist mode, 6 μM
How it was run: as §2

GPR109B = assay: PathHunter β-arrestin; format: cell-based; conditions: 6 μM
How it was run: (§3)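 Vendor-run (DiscoveRx) PathHunter enzyme fragment complementation. β-Arrestin carries the EA fragment and the receptor carries ED; recruitment restores β-gal activity, read by chemiluminescence (RLU). Agonist % activity = vehicle-subtracted RLU relative to max control ligand (gpcrMAX) or to vehicle (orphanMAX). Antagonist % inhibition = 100% × (1 − vehicle-subtracted sample RLU / vehicle-subtracted EC80 agonist control RLU).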

HTR1E = assay: PathHunter β-arrestin; format: cell-based; conditions: 6 μM
How it was run: as §3

LHCGR = assay: PathHunter β-arrestin; format: cell-based; conditions: antagonist mode, 6 μM
How it was run: as §3

NMU1R = assay: PathHunter β-arrestin; format: cell-based; conditions: 6 μM
How it was run: as §3

NPY1R = assay: PathHunter β-arrestin; format: cell-based; conditions: antagonist mode, 6 μM
How it was run: as §3

NTSR1 = assay: PathHunter β-arrestin; format: cell-based; conditions: antagonist mode, 6 μM
How it was run: (§4)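 GPCR-ED fusion and β-arrestin-EA fusion; arrestin recruitment restores β-galactosidase, read by chemiluminescence. Antagonist mode uses EC80 agonist challenge. % inhibition = 100 × (1 − (test − vehicle RLU)/(EC80 control − vehicle RLU)). Hit requires >35% inhibition and mean RLU below EC80 RLU − 3 × EC80 SD.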

P2RY2 = assay: PathHunter β-arrestin; format: cell-based; conditions: 6 μM
How it was run: (§5)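 β-Arrestin recruitment to GPCR read by β-galactosidase fragment complementation and chemiluminescence. Agonist: % = 100 × (test − vehicle)/(max control ligand − vehicle), hit at >30% and RLU > baseline + 3 SD. Antagonist, against EC80 agonist: % inhibition = 100 × (1 − (test − vehicle)/(EC80 − vehicle)), hit at >35% and RLU < EC80 − 3 SD.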

P2RY6 = assay: PathHunter β-arrestin; format: cell-based; conditions: antagonist mode, 6 μM
How it was run: as §4

PRLHR = assay: PathHunter β-arrestin; format: cell-based; conditions: antagonist mode, 6 μM
PROKR2 = assay: PathHunter β-arrestin; format: cell-based; conditions: antagonist mode, 6 μM
PTGER3 = assay: PathHunter β-arrestin; format: cell-based; conditions: 6 μM
How it was run: as §5

PTGFR = assay: PathHunter β-arrestin; format: cell-based; conditions: antagonist mode, 6 μM
TACR3 = assay: PathHunter β-arrestin; format: cell-based; conditions: antagonist mode, 6 μM
VIPR1 = assay: PathHunter β-arrestin; format: cell-based; conditions: antagonist mode, 6 μM
orphan receptors = assay: orphanMAX β-arrestin panel, agonist mode; format: cell-based; conditions: summary of Table III
TLR5 = assay: western blot, JJ012 cells; format: cell-based, human; conditions: vs untreated control, overnight incubation
TLR9 = assay: western blot, JJ012 cells; format: cell-based, human; conditions: vs untreated control, overnight incubation
TICAM2 (TRAM) = assay: western blot, JJ012 cells; format: cell-based, human; conditions: vs untreated control, overnight incubation
[1] = test system: chondrosarcoma cell growth; conditions: cited from earlier work
TET1/2 and SOCS3 = conditions: human chondrosarcoma; ref previously reported ([8],[9]); cited from earlier work
miR-302C = conditions: human chondrosarcoma; targets Nanog, c-Myc and Bmi1 also; ref [10]; cited from earlier work
[2] = test system: tumor suppressor miRNAs and onco-miRNAs; conditions: JJ012 cell line; ref [7]; cited from earlier work

Proline rich polypeptide 1 [PRP-1]
% Activity (AGTRL1): 1%
% Inhibition (C3AR1): −2%
% Inhibition (CCKBR): −3%
% Inhibition (CCR10): −3%
% Inhibition (CCR8): −4%
% Activity (CHRM1; agonist mode): 1%
% Inhibition (CHRM1; antagonist mode): −12%
% Activity (CHRM5; agonist mode): 5%
% Inhibition (CHRM5; antagonist mode): −4%
% Inhibition (CMKLR1): −2%
% Inhibition (CNR1): 2%
% Inhibition (EDG7): −3%
% Inhibition (EDNRB): −1%
% Activity (F2RL3; agonist mode): −1%
% Inhibition (F2RL3; antagonist mode): −1%
% Inhibition (FPRL1): −2%
% Activity (GPR109B; agonist mode): 1%
% Inhibition (GPR109B; antagonist mode): −6%
% Activity (HTR1E; agonist mode): 3%
% Inhibition (HTR1E; antagonist mode): 5%
% Inhibition (LHCGR): −15%
% Activity (NMU1R; agonist mode): 1%
% Inhibition (NMU1R; antagonist mode): −3%
% Inhibition (NPY1R): 4%
% Inhibition (NTSR1): −1%
% Activity (P2RY2; agonist mode): 2%
% Inhibition (P2RY2; antagonist mode): −4%
% Inhibition (P2RY6): 3%
% Inhibition (PRLHR): −3%
% Inhibition (PROKR2): 8%
% Activity (PTGER3; agonist mode): 1%
% Inhibition (PTGER3; antagonist mode): −2%
% Inhibition (PTGFR): 1%
% Inhibition (TACR3): −1%
% Inhibition (VIPR1): −9%
orphan receptor agonism (orphan receptors): neither that this peptide was agonist for orphan receptors
protein expression (TLR5): PRP-1 did not have any effect
protein expression (TLR9): no indication of PRP-1 effect
protein expression (TICAM2 (TRAM)): upregulated in dose-dependent manner
inhibition of chondrosarcoma cell growth ([1]; ref [4],[5]): 80–90%
inhibition of chondrosarcoma cell growth ([1]; ref [4],[6]): > 80%
expression of TET1/2 and SOCS3 (TET1/2 and SOCS3): significant upregulation
miR-302c expression (miR-302C): epigenetically downregulates
miRNA regulation [2]: upregulate tumor suppressor miRNAs and downregulate onco-miRNAs
